Measurements as given in ChEMBL document CHEMBL1139484, “Design, synthesis, and binding studies of new potent ligands of cannabinoid receptors” (J Med Chem, 2005).

What was measured:
[1] = Inhibition of anandamide membrane transporter in RBL-2H3 cells assessed as [14C]anandamide uptake; format: cell-based, Rattus norvegicus
Outline: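 RBL-2H3 cells incubated with [14C]anandamide (4 µM) for 5 min at 37 °C, with or without varying inhibitor concentrations. Medium extracted with CHCl3/CH3OH (2:1); residual radioactivity taken as measure of uptake. IC50 from fit; mean of 3 experiments.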

Cannabinoid receptor 2 = Cannabinoid receptor 2 (Homo sapiens, UniProt P34972); assay: Displacement of [3H]CP-55940 from human CB2 receptor expressed in COS cells; format: cell-based
Chain of Cannabinoid receptor 2 (P34972 whole entry): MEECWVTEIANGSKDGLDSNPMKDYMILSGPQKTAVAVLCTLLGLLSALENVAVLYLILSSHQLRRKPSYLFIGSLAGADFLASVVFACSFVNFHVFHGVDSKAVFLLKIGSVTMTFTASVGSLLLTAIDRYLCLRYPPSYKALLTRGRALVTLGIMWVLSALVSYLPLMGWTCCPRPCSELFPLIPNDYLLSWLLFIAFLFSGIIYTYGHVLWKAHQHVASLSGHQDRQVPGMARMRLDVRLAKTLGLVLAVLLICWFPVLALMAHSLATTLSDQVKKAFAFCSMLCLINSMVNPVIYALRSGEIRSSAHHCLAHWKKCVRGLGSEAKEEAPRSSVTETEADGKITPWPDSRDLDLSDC

Cannabinoid receptor 1 = Cannabinoid receptor 1 (Homo sapiens, UniProt P21554); assay: Displacement of [3H]CP-55940 from human CB1 receptor expressed in COS cells; format: cell-based
Chain of Cannabinoid receptor 1 (P21554 whole entry): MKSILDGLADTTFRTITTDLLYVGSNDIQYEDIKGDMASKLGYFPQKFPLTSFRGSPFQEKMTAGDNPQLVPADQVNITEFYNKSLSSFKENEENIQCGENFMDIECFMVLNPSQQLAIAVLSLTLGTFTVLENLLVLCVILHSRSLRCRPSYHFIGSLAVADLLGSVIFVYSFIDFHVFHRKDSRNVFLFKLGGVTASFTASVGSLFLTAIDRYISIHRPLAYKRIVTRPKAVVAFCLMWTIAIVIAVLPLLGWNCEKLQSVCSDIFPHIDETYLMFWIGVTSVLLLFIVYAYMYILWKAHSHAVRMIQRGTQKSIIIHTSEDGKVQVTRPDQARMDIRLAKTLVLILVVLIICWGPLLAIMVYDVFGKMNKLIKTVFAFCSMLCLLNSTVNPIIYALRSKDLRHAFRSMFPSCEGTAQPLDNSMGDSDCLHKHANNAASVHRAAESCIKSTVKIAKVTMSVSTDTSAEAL

[2] = target: T1, Fatty-acid amide hydrolase 1 (Rattus norvegicus, UniProt P97612); assay: Inhibition of rat brain FAAH assessed as [14C]anandamide hydrolysis
T1 sequence (P97612 whole entry): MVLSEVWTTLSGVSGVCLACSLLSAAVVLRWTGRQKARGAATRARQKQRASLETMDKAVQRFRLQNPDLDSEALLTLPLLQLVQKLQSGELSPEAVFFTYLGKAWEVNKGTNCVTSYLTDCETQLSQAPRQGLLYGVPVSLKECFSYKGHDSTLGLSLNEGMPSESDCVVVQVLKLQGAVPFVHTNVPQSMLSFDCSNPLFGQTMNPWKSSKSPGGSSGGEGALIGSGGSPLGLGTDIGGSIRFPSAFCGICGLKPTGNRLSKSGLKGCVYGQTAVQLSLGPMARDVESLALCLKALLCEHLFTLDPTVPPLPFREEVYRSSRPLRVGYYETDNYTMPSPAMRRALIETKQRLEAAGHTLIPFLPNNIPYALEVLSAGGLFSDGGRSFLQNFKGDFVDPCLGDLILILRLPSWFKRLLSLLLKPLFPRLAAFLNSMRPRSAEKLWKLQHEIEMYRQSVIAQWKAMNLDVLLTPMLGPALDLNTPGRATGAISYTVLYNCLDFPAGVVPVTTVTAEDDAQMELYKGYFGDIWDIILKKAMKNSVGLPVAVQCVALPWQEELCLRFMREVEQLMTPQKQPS
Outline: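 Rat brain membranes incubated with [14C]anandamide (6 µM) and increasing compound concentrations in 50 mM Tris-HCl pH 9, 30 min, 37 °C. Mixture extracted with 2 volumes CHCl3/CH3OH (2:1); [14C]ethanolamine in aqueous phase counted by scintillation. IC50 reported; mean of 3 experiments.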

[3] = target: Cannabinoid receptor (Homo sapiens) (UniProt P34972+P21554); assay: Selectivity for human CB2 receptor over human CB1 receptor; format: protein assay
Chain of Cannabinoid receptor (Homo sapiens) (P21554 whole entry, looked up): as the sequence (P21554 whole entry) above
Chain of Cannabinoid receptor (Homo sapiens) (P34972 whole entry, looked up): as the sequence (P34972 whole entry) above
Outline: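 Ratio of Ki values from [3H]CP-55,940 (0.5 nM) displacement on P2 membranes of COS cells transfected with human CB1 or CB2; Ki from IC50 by Cheng-Prusoff, mean of 3 experiments.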

| Structure (SMILES) | IC50 [1] [µM] | Ki (Cannabinoid receptor 1) [µM] | also measured |
| --- | --- | --- | --- |
| CCCCCCc1ccc(OCCCCCCCCCCC(=O)Nc2ccc(O)cc2)cc1O | > 25 | – | Ki (Cannabinoid receptor 2): > 10 µM |
| CCCCCCc1ccc(OCCCCCCCCCCC(=O)NCCO)cc1O | – | > 10 | – |
| CCCCCc1cc(O)cc(OCCCCCCCCCCCCCCCC(=O)Nc2ccc(O)cc2)c1 | – | > 10 | – |
| CCCCCc1cc(O)cc(OCCCCCCCCCCC(=O)NCCO)c1 | 25 | – | – |
| CCCCCCc1ccc(O)cc1OCCCCCCCCCCC(=O)NCCO | > 25 | – | – |
| CCCCCCc1ccc(O)cc1OCCCCCCCCCCC(=O)Nc1ccc(O)cc1 | > 25 | – | – |
| O=C(CCCCCCCCCCCCCCCOc1cccc(O)c1)NCCO | – | > 10 | – |
| CCCCCCc1ccc(O)cc1OCCCCCCCCCCC(=O)NC1CC1 | 13 | – | IC50 [2]: > 25 µM |
| CCCCCCc1ccc(OCCCCCCCCCCCCCCCC(=O)Nc2ccc(O)cc2)cc1O | – | > 10 | – |
| CCCCCc1cc(O)cc(OCCCCCCCCCCC(=O)NC2CC2)c1 | 17 | – | – |
| O=C(CCCCCCCCCCOc1cccc(O)c1)NC1CC1 | – | > 10 | – |
| CCCCCCCCCCCCCCCc1cccc(OCCCCCC(=O)NCCO)c1 | > 25 | – | – |
| CCCCCc1cc(O)cc(OCCCCCCCCCCCCCCCC(=O)NC2CC2)c1 | – | > 10 | – |
| CCCCCCCCCCCCCCCc1cccc(OCCCCCC(=O)Nc2ccc(O)cc2)c1 | > 25 | – | – |
| O=C(CCCCCCCCCCOc1cccc(O)c1)NCCO | – | > 10 | – |
| O=C(CCCCCCCCCCCCCCCOc1cccc(O)c1)Nc1ccc(O)cc1 | – | – | Ki (Cannabinoid receptor 2): 10 µM |
| CCCCCCc1ccc(O)cc1OCCCCCC(=O)NCCO | – | – | Ki (Cannabinoid receptor 2): > 10 µM |
| CCCCCCc1ccc(OCCCCCCCCCCC(=O)NC2CC2)cc1O | > 25 | > 10 | Selectivity ratio [3]: 26 |
| O=C(CCCCCCCCCCOc1cccc(O)c1)Nc1ccc(O)cc1 | – | – | Ki (Cannabinoid receptor 2): > 10 µM |
